Sampled rows, rich in hits. Any-hit rate of the full collection: about 2.6%.
MDM2 E3 inh = inhibitors of human Mdm2 E3 ubiquitin ligase. cell-based MDM2 ubiquitination luciferase reporter, 2 h; 0 = plate control, 100 = twice control, blank-subtracted. signal enhancement, % at 5 µM. actives 0.11% (n = 210,000). AID 1230;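 active = signal enhancement of 30% or more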;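 note: luminescence tracks abundance of the self-degrading MDM2-luciferase fusion protein; higher signal means inhibition of MDM2 E3 ligase activity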
Target sequence (Q00987 whole entry, looked up, the tested form may be a part): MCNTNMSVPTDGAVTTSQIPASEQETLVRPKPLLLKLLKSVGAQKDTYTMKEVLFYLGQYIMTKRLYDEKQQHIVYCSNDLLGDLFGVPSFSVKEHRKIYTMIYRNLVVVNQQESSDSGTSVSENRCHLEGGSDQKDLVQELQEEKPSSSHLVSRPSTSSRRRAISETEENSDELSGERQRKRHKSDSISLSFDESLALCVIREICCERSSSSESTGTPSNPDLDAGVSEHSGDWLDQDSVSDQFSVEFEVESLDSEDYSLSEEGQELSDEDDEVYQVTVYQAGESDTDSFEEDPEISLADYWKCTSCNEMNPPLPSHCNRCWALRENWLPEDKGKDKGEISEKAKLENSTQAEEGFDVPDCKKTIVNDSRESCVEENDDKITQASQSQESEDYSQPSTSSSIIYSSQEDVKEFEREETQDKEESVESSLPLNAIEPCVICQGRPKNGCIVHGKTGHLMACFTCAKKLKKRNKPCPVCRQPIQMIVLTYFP
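Material: Stable MDM2–luciferase fusion reporter cells | Amount: 2000 cells seeded into each well | Dosing: One concentration, 5 µM, with 0.2% DMSO | Incubation: 4 h cell settling then 2 h compound exposure, 37 °C | Measured by: Luciferase luminescence | Read-out basis: % enhancement relative to plate controls after blank subtraction | Benchmarks: Control and blank well means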
Rad51 HR inh = Rad51 (human) homologous recombination inhibition; Q06609; hRad51 DNA strand exchange, fluorescence dequenching; inhibition, % at 10 µM; actives 0.085% (n = 200,000); AID 1385;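 active = inhibition above 40% at the single screening dose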;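 note: 0% = DMSO control wells and 100% = blanks with heterologous ssDNA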
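System: human Rad51 nucleoprotein filaments preassembled on unlabelled ssDNA. Reagent: labelled 47-mer dsDNA for strand exchange. Schedule: 30-min compound preincubation and 15-min exchange, both room temperature. Measured by: FRET fluorescence dequenching, excitation 485 nm, emission 520 nm. Read-out: Fluorescence-based percent inhibition, control- and blank-normalised. Benchmarks: plate controls and plate blanks.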
HSF1 inhib = HSF1 inhibition; NIH3T3-HGL HSE-luciferase, MG132-induced, luminescence 8 h; hits give low values; activity change, negative = inhibition, % at 7.5 µM (by protocol); actives 0.77% (n = 300,000); AID 2098;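 active = more than half of replicate wells show activity change below -50%, luminescence cut by over half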;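 note: luciferase reports HSF-1 transcriptional activity via heat shock element; 0% = median of DMSO wells and -100% = zero luminescence signal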
HSF1 activator = increases HSF-1 driven luciferase reporter signal. NIH3T3-HGL HSF-1 luciferase reporter, MG132, 8 h; 100% = twice DMSO control signal. activation, % at 9 µM. actives 1.7% (n = 300,000). AID 504408;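 active = mean replicate activation of at least 50% with a set share of replicates each reaching 50%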;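 note: 0% = median of the neutral control wells and 100% = twice that signal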
HSV replic up = HSV replication enhancement; HSV replication augmentation in cells, fold increase; maximum fold increase; actives 0.005% (n = 220,000); AID 1956; in the data active = maximum fold increase above about 1.5; tested in PC3 cells
Hsp70 act = Hsp70 transcriptional activation, primary screen. HeLa Hsp70 promoter luciferase reporter, luminescence; scaled: vehicle 0, proteasome-inhibitor control 100%. activation, % at 10 µM. actives 0.04% (n = 200,000). AID 1203;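 active = activation above the mean across all tested compounds plus 3 SD, cutoff set per campaign, cut at about 5.5% in these data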;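 note: 100% = MG132 at 30 µM as the positive control and 0% = DMSO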
* = called active by the depositor; i = inactive; . = no result shown.

SMILES	MDM2 E3 inh	Rad51 HR inh	HSF1 inhib	HSF1 activator	HSV replic up	Hsp70 act
CNNCc1ccc(C(=O)NC(C)C)cc1	.	0	-1	0	i	.
COCCN(C(=O)COC(=O)/C=C/c1ccc(C(F)(F)F)cc1)c1c(N)n(Cc2ccccc2)c(=O)[nH]c1=O	.	.	-67*	-74	.	.
O=C(O)c1ccc(CS(=O)(=O)c2ccc(Br)cc2)cc1	.	.	-5	1	.	.
CC(C)c1ccc(N(C(=O)c2ccco2)C(C(=O)NC2CCCC2)c2ccncc2)cc1 (stereo not drawn)	.	.	21	42	.	.
CC(C)Nc1nc(Cl)nc(N(C#N)CN2C(=O)c3ccccc3C2=O)n1	-3	8	153	204*	i	0
CCN(CC)c1ccc(C2C3CCCCC3(O)CCN2CC(=O)N2CCCCC2)cc1 (stereo not drawn)	-21	4	9	7	i	-1
O=[N+]([O-])c1ccc(N/N=C/c2ccccc2O)cc1	.	.	70	73*	.	.
CCOc1ccc2[nH]c(=O)c(CN(Cc3ccc(F)cc3)C(=O)c3ccco3)cc2c1	-9	-9	23	75*	i	0
Cn1c(NCc2ccc(Cl)cc2)nc2ccccc21	-16	22	36	54*	i	1
O=C(N/N=C/c1cn(-c2cccs2)nc1-c1ccccc1)c1ccc(O)cc1	-9	0	21	57*	i	0
COc1cc(CO)ccc1OCC(=O)N1CCc2ccccc21	.	.	2	2	.	.
CC(C)(C)c1cc(NS(=O)(=O)c2ccc(Br)s2)no1	.	.	-2	-12	.	.
COc1cc(COCC(O)CN2CCN(CCN3C(=O)c4cccc5cccc(c45)C3=O)CC2)cc(OC)c1OC (stereo not drawn)	-4	.	88	115*	i	0
O=c1[nH]cc(-c2ccccc2)c(=O)[nH]1	-12	8	-18	-19	i	.
CCCCCc1c(C)nc(SCC(=O)O)[nH]c1=O	-2	7	-3	8	i	0
CC(C)C(=O)N1CCN(c2ccccc2NC(=O)c2ccc([N+](=O)[O-])o2)CC1	.	.	41	80*	.	.
C=CCn1c(COc2ccccc2)nnc1SCC(=O)Nc1ccc2c(c1)OCCO2	-6	4	4	9	i	0
Cc1ccc(S(=O)(=O)N2CCN(C(=O)c3c(-c4ccccc4)noc3C)CC2)c(C)c1	.	.	-76*	-79	.	.
Cc1ccc(/C=N/NC(=O)c2cc(C)oc2C)cc1	-18	11	8	20	i	.
Cc1ccc(-n2ncc3c(SCC(=O)Nc4cc(C)on4)ncnc32)c(C)c1	-13	2	-3	-20	i	0
CN1CCN(c2ccc(-c3cccc(NC(=O)COc4ccc(Cl)cc4)c3)nn2)CC1	.	.	-7	-19	.	.
CCOC(=O)N=Nc1c2ccccc2c2nc3no[nH]c3nc12	-5	1	-95*	-95	i	0
COc1ccc(N2CCN(C(=O)Cc3ccc(-n4c(=O)[nH]c5ccccc5c4=O)cc3)CC2)cc1	-10	0	-58*	-69	i	0
CN(CCO)S(=O)(=O)c1ccc2c(c1)C(=NN)c1cc(S(=O)(=O)N(C)CCO)ccc1-2	.	.	5	5	.	.
Cc1nnc(-c2cnn(-c3ccccc3)c2N)n1Cc1cccc(C(F)(F)F)c1	-4	-4	-60*	-69	i	0
SMILES	MDM2 E3 inh	Rad51 HR inh	HSF1 inhib	HSF1 activator	HSV replic up	Hsp70 act
O=C(CN1C(=O)/C(=C\c2cccc(Cl)c2)Sc2ccccc21)NCCCN1CCOCC1	.	.	50	90*	.	.
Cc1cc(Cl)c2oc(C(=O)N3CCN(C(=O)c4ccco4)CC3)c(C)c2c1	.	.	12	18	.	.
COc1ccccc1CC(=O)O/N=C(\N)Cc1cccc2ccccc12	1	-9	4	-6	i	0
O=C1CCC(=O)N1CNc1ccccn1	-1	-3	-70*	-77	i	0
O=C(c1cc(COc2ccc(F)cc2F)on1)N1C[C@H]2CC[C@H]1C2	.	.	9	11	.	.
CC(C)(C)C(=O)OCc1nc(-c2ccc3c(c2)OCCO3)cs1	.	.	-52*	-62	.	.
Oc1ccccc1-c1cc(-c2cccc(F)c2)n[nH]1	-7	10	15	6	i	0
COc1cc(Br)c(/C=C/c2ccc3cccc(O)c3n2)cc1OC	.	.	11	27	.	.
O=C(NN/C(=N/S(=O)(=O)c1ccc(Cl)cc1)c1ccccc1)c1cccc(Cl)c1	.	.	16	52*	.	.
Cc1cc(=O)oc2c(C(=O)/C=C\c3cccs3)c(O)ccc12	.	.	34	61*	i	0
CC/C(=N\NS(=O)(=O)c1ccc(C)cc1)c1ccco1	.	.	-64*	-72	.	.
Cc1cc(SCc2ccc([N+](=O)[O-])cc2)nc(=O)[nH]1	.	.	34	69*	.	.
O/N=C/c1ccc(OCc2ccccc2)c(Cl)c1	-14	-43	39	58*	i	0
CC(C)Cc1ccc(C#N)c(SCC(N)=O)n1	-12	-4	-59*	-69	i	0
O=[N+]([O-])c1cnn(-c2nc(-c3ccccc3)cc(C(F)(F)F)n2)c1	-9	-10	-10	-7	i	0
O=C(CC1C=Cc2ccccc2N1C(=O)c1ccccc1)c1ccccc1 (stereo not drawn)	.	3	24	71*	i	.
CCCn1c(SCC(=O)c2c(C)[nH]c(C)c2C(=O)OCC)nc2ccccc21	-2	-17	-61*	-70	i	0
Clc1ccccc1-c1nc(-c2ccccc2)n[nH]1	-21	2	24	54*	i	0
COc1ccc(S(=O)(=O)N2CCC(C(=O)N[C@H](C(=O)NC3CCCC3)C(C)C)CC2)cc1	.	.	0	-2	.	.
CC(C)c1nc(SCc2c(F)cccc2Cl)c2c(=O)n(C)c(=O)n(C)c2n1	-20	-6	-67*	-73	i	0
COc1ccc(OCC(O)CNS(=O)(=O)c2cccc(Cl)c2)cc1 (stereo not drawn)	-5	.	-7	-2	i	.
O=C(c1cc(COc2c(F)cccc2F)on1)N1C[C@H]2CC[C@H]1C2	.	.	29	56*	.	.
O=C(CC1SC(=NCCc2ccccc2)N(/N=C/c2cccs2)C1=O)Nc1ccc(Cl)cc1 (stereo not drawn)	-5	-1	36	69*	i	0
CCOC(=O)c1ccc(Oc2coc3cc(O)ccc3c2=O)cc1	.	.	5	8	.	.
Cc1cc(C)c(NC(=O)CSc2nncn2-c2cccnc2)c(C)c1	4	34	-54*	-61	i	0
Cc1ccc(O)c(NC(=O)c2cc([N+](=O)[O-])ccc2Cl)c1	1	7	-7	1	i	0
COc1ccccc1CNC(=O)COC(=O)c1ccccc1-c1ccccc1	.	.	13	27	.	.
CC(C)CN1CCC(=O)N([C@H](CO)Cc2ccccc2)CC1	.	.	-3	-4	.	.
Cc1cc(C)n(C(=O)Cn2nc(C)c(Br)c2C)n1	.	.	4	28	.	.
